Test results: ChEMBL document CHEMBL1151962, “Identification of N,1,4,4-tetramethyl-8-{[4-(4-methylpiperazin-1-yl)phenyl]amino}-4,5-dihydro-1H-pyrazolo[4,3-h]quinazoline-3-carboxamide (PHA-848125), a potent, orally available cyclin dependent kinase inhibitor” (J Med Chem, 2009)
In brackets after ≈: the same amount, converted by molar mass. Activity calls are given as the source filed them. The calls are words filed in the database; no cut-off is given here.

Experiments:
[1] = target: T1, Cyclin-dependent kinase 2 (Homo sapiens, UniProt P24941); assay: Inhibition of CDK2 in human A2780 cells assessed as reduction of hyperphosphorylated form of retinoblastoma protein at 1 uM relative to control; format: cell-based
How it was run: (§1)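 A2780 human ovarian carcinoma cells (ECACC) were seeded at 25 000 cells/cm2 in RPMI 1640 pH 7.4 with 10% FBS and 2 mM L-glutamine, at 37 °C in 5% CO2. They were exposed 24 h later to 1 or 3 µM. Floating and adherent cells were harvested with trypsin/EDTA. Extracts were immunoblotted for hyper- and hypophosphorylated pRb and compared with untreated cells.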

[2] = target: T1, Cyclin-dependent kinase 2; assay: Inhibition of CDK2 in human A2780 cells assessed as accumulation of hypophosphorylated form of retinoblastoma protein at 3 uM relative to control; format: cell-based; how it was run: as §1
[3] = target: T1, Cyclin-dependent kinase 2; assay: Inhibition of CDK2 in human A2780 cells assessed as reduction of hyperphosphorylated form of retinoblastoma protein at 3 uM relative to control; format: cell-based; how it was run: as §1
[4] = target: T1, Cyclin-dependent kinase 2; assay: Inhibition of CDK2 in human A2780 cells assessed as accumulation of hypophosphorylated form of retinoblastoma protein at 1 uM relative to control; format: cell-based; how it was run: as §1
[5] = Solubility at pH 7; format: physicochemical; details: buffer
[6] = Half life in fasted nu/nu mouse at 10 mg/kg, iv by LC/MS/MS analysis; format: ADME, organism-based; design: dose 10 mg/kg, route intravenous; details: in vivo
How it was run: (§2)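 Overnight-fasted male Nu/Nu mice received a single 10 mg/kg dose iv or orally, in 5% dextrose vehicle, given as the hydrochloride salt. Three mice per route. Saphenous vein blood was drawn predose and at 0.083 (iv) or 0.25 (po), 0.5, 1, 6 and 24 h. Samples were spun at 10000g for 3 min at 4 °C, and plasma was stored at -80 °C until analysis.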

Cytochrome P450 3A4 = Cytochrome P450 3A4 (Homo sapiens, UniProt P08684); assay: Inhibition of human CYP3A4 assessed as compound remaining by LC/MS/MS analysis; format: ADME; design: concentration or dose not given beside the values
Chain of Cytochrome P450 3A4 (P08684 whole entry): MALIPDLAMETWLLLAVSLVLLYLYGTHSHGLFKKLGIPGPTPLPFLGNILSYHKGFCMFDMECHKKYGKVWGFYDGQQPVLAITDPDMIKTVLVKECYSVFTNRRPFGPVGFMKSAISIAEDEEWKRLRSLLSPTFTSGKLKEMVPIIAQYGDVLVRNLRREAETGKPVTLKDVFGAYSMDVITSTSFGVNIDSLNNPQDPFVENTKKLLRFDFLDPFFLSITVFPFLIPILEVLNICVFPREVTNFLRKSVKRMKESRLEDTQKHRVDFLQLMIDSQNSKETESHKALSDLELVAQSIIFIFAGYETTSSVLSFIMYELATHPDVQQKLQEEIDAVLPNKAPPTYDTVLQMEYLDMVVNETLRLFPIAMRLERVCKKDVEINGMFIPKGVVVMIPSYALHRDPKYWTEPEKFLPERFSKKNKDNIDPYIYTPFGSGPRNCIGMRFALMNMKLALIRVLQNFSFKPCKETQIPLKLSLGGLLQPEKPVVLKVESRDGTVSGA

[7] = Solubility in 5% dextrose; format: physicochemical
[8] = Clearance in fasted nu/nu mouse at 10 mg/kg, iv by LC/MS/MS analysis; format: ADME, organism-based; design: dose 10 mg/kg, route intravenous; details: in vivo; how it was run: as §2
[9] = Cmax in fasted nu/nu mouse at 10 mg/kg, po by LC/MS/MS analysis; format: ADME, organism-based; design: dose 10 mg/kg, route oral; details: in vivo; how it was run: as §2
[10] = Oral bioavailability in fasted nu/nu mouse at 10 mg/kg by LC/MS/MS analysis; format: ADME, organism-based; details: in vivo; how it was run: as §2
[11] = Half life in fasted nu/nu mouse at 10 mg/kg, po by LC/MS/MS analysis; format: ADME, organism-based; design: dose 10 mg/kg, route oral; details: in vivo; how it was run: as §2
[12] = Volume of distribution at steady state in fasted nu/nu mouse at 10 mg/kg, iv by LC/MS/MS analysis; format: ADME, organism-based; design: dose 10 mg/kg, route intravenous; details: in vivo, read-out: Vdss; how it was run: as §2
[13] = AUC in fasted nu/nu mouse at 10 mg/kg, po LC/MS/MS analysis; format: ADME, organism-based; design: dose 10 mg/kg, route oral; details: plasma; how it was run: as §2
Homo sapiens = species: Homo sapiens; assay: Protein binding in human plasma; details: read-out: PPB (converted)
[14] = target: T1, Cyclin-dependent kinase 2; assay: Inhibition of CDK2/Cyclin A
A2780 = assay: Antiproliferative activity against human A2780 cells after 72 hrs by cell Titer_Glo assay; format: functional, cell-based; details: A2780, 72 h
How it was run: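 A2780 cells were seeded at 10000–30000 cells/cm² in medium with 10% FCS. After 24 h they were treated with serial dilutions of compound, in two replicates. Cell amount was read by Cell Titer Glo 72 h after treatment. IC50 came from sigmoidal fitting.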

Aurora kinase A = target: T2, Aurora kinase A (Homo sapiens, UniProt O14965); assay: Inhibition of Aurora A
T2 sequence (O14965 whole entry): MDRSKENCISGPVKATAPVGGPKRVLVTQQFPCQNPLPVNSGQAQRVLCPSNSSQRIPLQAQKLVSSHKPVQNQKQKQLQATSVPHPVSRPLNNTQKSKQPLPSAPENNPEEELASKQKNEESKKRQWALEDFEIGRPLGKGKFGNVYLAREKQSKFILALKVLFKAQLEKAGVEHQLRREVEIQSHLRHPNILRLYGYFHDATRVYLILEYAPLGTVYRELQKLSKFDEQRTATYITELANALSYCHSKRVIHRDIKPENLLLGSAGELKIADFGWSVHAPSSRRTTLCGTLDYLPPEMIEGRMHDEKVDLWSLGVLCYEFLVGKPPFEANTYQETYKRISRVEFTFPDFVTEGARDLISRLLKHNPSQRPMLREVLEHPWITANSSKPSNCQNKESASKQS

Mus musculus = assay: Hepatic blood flow in fasted nu/nu mouse at 10 mg/kg, iv by LC/MS/MS analysis; format: ADME, organism-based, Liver; design: dose 10 mg/kg, route intravenous; details: in vivo

solubility [5] [µM] | IC50 [14] [nM] | IC50 (A2780) [nM] | IC50 (Aurora kinase A) [nM] | SMILES | also measured
 |  |  |  | CNC(=O)c1nn(C)c2c1C(C)(C)Cc1cnc(Nc3ccc(N4CCN(C)CC4)cc3)nc1-2 | Activity [1]: Active; Activity [2]: Active; Activity [3]: Active; Activity [4]: Active
1 (≈ 0.396 µg/mL) |  |  |  | Cn1nc(C(=O)Nc2ccccc2)c2c1-c1nc(Nc3ccccc3)ncc1CC2 | 
 |  |  |  | CNC(=O)c1nn(C)c2c1C(C)(C)Cc1cnc(Nc3ccc(OC4CCN(C)CC4)cc3)nc1-2.Cl | half-life [6]: 1.9 h; Activity (Cytochrome P450 3A4): 63%; solubility [7]: 10000 µg/mL; clearance [8]: 43.7 mL/min/kg; Cmax [9]: 600 nM; bioavailability [10]: 38%; half-life [11]: 3.9 h; Vd [12]: 5.27 L/kg; AUC [13]: 2.51 µM·h
1 (≈ 0.36 µg/mL) |  |  |  | Cn1nc(C(=O)NC2CC2)c2c1-c1nc(Nc3ccccc3)ncc1CC2 | 
 |  |  |  | CNC(=O)c1nn(C)c2c1C(C)(C)Cc1cnc(Nc3ccc(CN4CCN(C)CC4)cc3)nc1-2.Cl | half-life [6]: 1.8 h; Activity (Cytochrome P450 3A4): 50%; solubility [7]: 10000 µg/mL; clearance [8]: 31.6 mL/min/kg; Cmax [9]: 770 nM; bioavailability [10]: 42%; half-life [11]: 4.2 h; fraction unbound (Homo sapiens): 0.01; Vd [12]: 3.23 L/kg; AUC [13]: 3.37 µM·h
206 (≈ 86.4 µg/mL) | 35 | 110 | > 5000 | CNC(=O)c1nn(C)c2c1C(C)(C)Cc1cnc(Nc3ccc(CN(C)C)cc3)nc1-2 | 
162 (≈ 76.9 µg/mL) | 59 | 570 | 1180 | CNC(=O)c1nn(C)c2c1C(C)(C)Cc1cnc(Nc3cccc(CN4CCN(C)CC4)c3)nc1-2 | 
41 (≈ 16.6 µg/mL) | 220 | 3010 | 1440 | CNC(=O)c1nn(C)c2c1C(C)(C)Cc1cnc(Nc3cccc(N(C)C)c3)nc1-2 | 
 |  |  |  | CNC(=O)c1nn(C)c2c1C(C)(C)Cc1cnc(Nc3ccc(CN(C)C)cc3)nc1-2.Cl | half-life [6]: 1.4 h; Activity (Cytochrome P450 3A4): 77%; solubility [7]: 10000 µg/mL; clearance [8]: 53.3 mL/min/kg; Cmax [9]: 570 nM; bioavailability [10]: 28%; half-life [11]: 3.4 h; fraction unbound (Homo sapiens): 0.05; Vd [12]: 4.04 L/kg; AUC [13]: 1.97 µM·h
10 (≈ 4.05 µg/mL) | 14 | 120 | 51 | Cn1nc(C(N)=O)c2c1-c1nc(Nc3ccc(N4CCOCC4)cc3)ncc1CC2 | 
183 (≈ 87 µg/mL) | 29 | 170 | 1340 | CNC(=O)c1nn(C)c2c1C(C)(C)Cc1cnc(Nc3ccc(OC4CCN(C)CC4)cc3)nc1-2 | 
47 (≈ 19.7 µg/mL) | 1 | 30 | 30 | CN1CCN(c2cccc(Nc3ncc4c(n3)-c3c(c(C(N)=O)nn3C)CC4)c2)CC1 | 
 |  |  |  | CN1CCN(c2ccc(Nc3ncc4c(n3)-c3c(c(C(N)=O)nn3C)C(C)(C)C4)cc2)CC1.Cl | Activity (Cytochrome P450 3A4): 82%; solubility [7]: 3400 µg/mL; fraction unbound (Homo sapiens): 0.01
< 1 | 24 | 170 | > 10000 | Cn1nc(C(N)=O)c2c1-c1nc(Nc3ccccc3)ncc1CC2(C)C | 
121 (≈ 55.8 µg/mL) | 160 | 870 | 638 | CNC(=O)c1nn(C)c2c1C(C)(C)Cc1cnc(Nc3cccc(CN4CCOCC4)c3)nc1-2 | 
3 (≈ 0.961 µg/mL) |  |  |  | Cn1nc(C(N)=O)c2c1-c1nc(Nc3ccccc3)ncc1CC2 | 

solubility [5] [µM] | IC50 [14] [nM] | IC50 (A2780) [nM] | IC50 (Aurora kinase A) [nM] | SMILES | also measured
51 (≈ 22.8 µg/mL) | 248 | 700 | 625 | CNC(=O)c1nn(C)c2c1C(C)(C)Cc1cnc(Nc3cccc(N4CCOCC4)c3)nc1-2 | 
160 (≈ 76.1 µg/mL) | 47 | 390 | 1580 | CNC(=O)c1nn(C)c2c1C(C)(C)Cc1cnc(Nc3cccc(OC4CCN(C)CC4)c3)nc1-2 | 
1 (≈ 0.388 µg/mL) |  |  |  | Cn1nc(C(=O)NC2CCCC2)c2c1-c1nc(Nc3ccccc3)ncc1CC2 | 
7 (≈ 2.55 µg/mL) | 74 | 2380 | 364 | Cn1nc(C(=O)NCCO)c2c1-c1nc(Nc3ccccc3)ncc1CC2 | 
193 (≈ 81 µg/mL) | 83 | 500 | 2940 | CNC(=O)c1nn(C)c2c1C(C)(C)Cc1cnc(Nc3cccc(CN(C)C)c3)nc1-2 | 
 |  |  |  | CNC(=O)c1nn(C)c2c1C(C)(C)Cc1cnc(Nc3ccc(N4CCN(C)CC4)cc3)nc1-2.Cl | half-life [6]: 2.6 h; Activity (Mus musculus): 36%; Activity (Cytochrome P450 3A4): 85%; solubility [7]: 10000 µg/mL; clearance [8]: 31.2 mL/min/kg; Cmax [9]: 2350 nM; bioavailability [10]: 85%; half-life [11]: 2.9 h; Vd [12]: 4.82 L/kg; AUC [13]: 8.29 µM·h
56 (≈ 22.7 µg/mL) | 59 | 500 | 855 | CNC(=O)c1nn(C)c2c1C(C)(C)Cc1cnc(Nc3ccc(N(C)C)cc3)nc1-2 | 
1 (≈ 0.41 µg/mL) | 1050 | 580 | 374 | Cn1nc(C(=O)NCc2ccccc2)c2c1-c1nc(Nc3ccccc3)ncc1CC2 | 
98 (≈ 43.8 µg/mL) | 17 | 50 | 582 | CN1CCN(c2ccc(Nc3ncc4c(n3)-c3c(c(C(N)=O)nn3C)C(C)(C)C4)cc2)CC1 | 
133 (≈ 61.4 µg/mL) | 36 | 350 | 535 | CNC(=O)c1nn(C)c2c1C(C)(C)Cc1cnc(Nc3ccc(CN4CCOCC4)cc3)nc1-2 | 
46 (≈ 20.6 µg/mL) | 137 | 370 | 649 | CNC(=O)c1nn(C)c2c1C(C)(C)Cc1cnc(Nc3ccc(N4CCOCC4)cc3)nc1-2 | 
156 (≈ 65.3 µg/mL) | 2 | 30 | 53 | CN1CCN(c2ccc(Nc3ncc4c(n3)-c3c(c(C(N)=O)nn3C)CC4)cc2)CC1 | 
170 (≈ 80.7 µg/mL) | 55 | 240 | 1620 | CNC(=O)c1nn(C)c2c1C(C)(C)Cc1cnc(Nc3ccc(CN4CCN(C)CC4)cc3)nc1-2 | 
1 (≈ 0.334 µg/mL) |  |  |  | CNC(=O)c1nn(C)c2c1CCc1cnc(Nc3ccccc3)nc1-2 | 
182 (≈ 83.8 µg/mL) | 31 | 530 | 1000 | CNC(=O)c1nn(C)c2c1C(C)(C)Cc1cnc(Nc3cccc(N4CCN(C)CC4)c3)nc1-2 | 
211 (≈ 91.3 µg/mL) | 45 | 190 | 175 | CNC(=O)c1nn(C)c2c1CCc1cnc(Nc3ccc(N4CCN(C)CC4)cc3)nc1-2 | 
